Source: ChEMBL document CHEMBL1806370, “Development of novel naphthalimide derivatives and their evaluation as potential melanoma therapeutics” (Eur J Med Chem, 2011)

Key:
[1] = tested on: UACC-903; assay: Induction of apoptosis in human UACC-903 cells assessed as late apoptotic cells at 5 uM after 24 hrs using annexin-V-PE/7-AAD double staining by flow cytometry; type: functional
Summary of the method: (§1)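 UACC 903 cells were exposed 24 h at 37 °C to 1, 5 or 25 µM, with DMSO as control. Cells were harvested, washed twice in cold PBS and resuspended at 1×10^6 cells/mL in binding buffer. They were stained with 7-AAD plus PE Annexin V for 20 min at room temperature in the dark and run by flow cytometry within 1 h. Gating: double-negative live, 7-AAD+ dead, Annexin V+/7-AAD− early apoptotic. Three separate experiments.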

[2] = tested on: UACC-903; assay: Induction of apoptosis in human UACC-903 cells assessed as non-viable cells at 1 uM after 24 hrs using annexin-V-PE/7-AAD double staining by flow cytometry; type: functional; summary of the method: as §1
[3] = tested on: A375-S2; assay: Cytotoxicity against human A375-S2 cells assessed as decrease in cell viability after 24 hrs by MTS assay; type: functional, cell-based
Summary of the method: (§2)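 Cells in DMEM with 10% FBS at 37 °C and 5% CO2 were plated at 5×10^3 per well and grown 24 h. They were then exposed 24 or 72 h to 0.5, 1, 5, 10, 25 and 50 µM, with final DMSO 0.5% and DMSO controls. MTS/PMS was added for 4 h at 37 °C. A492 was read with the medium blank subtracted and expressed as % of control. IC50 was taken from three independent experiments (mean ± S.E.).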

[4] = tested on: UACC-903; assay: Antitumor activity against human UACC-903 cells xenografted in athymic Harlan Sprague-Dawley nude mouse assessed as reduction in tumor growth at 8.5 to 10 mg/kg, ip administered thrice per week for 24 days measured after 21 days; type: functional; details: dose mg/kg 8.5-10; route intraperitoneal
Summary of the method: (§3)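 Female athymic nude mice, 4–6 weeks old, received 5×10^6 UACC 903 cells s.c. in DMEM/10% FBS above both rib cages. After six days they were randomized at 5 mice/group, 2 tumors/mouse. Dosing was i.p. Mon/Wed/Fri, with one arm dosed daily; controls got DMSO vehicle. Tumor dimensions (calipers, mm³) and body weight were recorded three times weekly.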

[5] = tested on: UACC-903; assay: Induction of apoptosis in human UACC-903 cells assessed as non-viable cells at 25 uM after 24 hrs using annexin-V-PE/7-AAD double staining by flow cytometry; type: functional; summary of the method: as §1
[6] = tested on: SK-MEL-37 (Homo sapiens); assay: Cytotoxicity against human SK-MEL-37 cells assessed as decrease in cell viability after 72 hrs by MTS assay
[7] = Cytotoxicity against human A375-S2 cells after 72 hrs by MTS assay; type: functional, cell-based; details: A375-S2, 72 h; summary of the method: as §2
[8] = tested on: Mus musculus; assay: Systemic toxicity in athymic Harlan Sprague-Dawley nude mouse xenografted with human UACC-903 cells assessed as mortality at 10 mg/kg, ip administered daily for 28 days; type: organism-based; design: dose 10 mg/kg, route intraperitoneal; details: in vivo, 672 h
[9] = tested on: UACC-903; assay: Induction of apoptosis in human UACC-903 cells assessed as early apoptotic cells at 5 uM after 24 hrs using annexin-V-PE/7-AAD double staining by flow cytometry; type: functional; summary of the method: as §1
[10] = tested on: UACC-903; assay: Induction of apoptosis in human UACC-903 cells assessed as late apoptotic cells at 1 uM after 24 hrs using annexin-V-PE/7-AAD double staining by flow cytometry; type: functional; summary of the method: as §1
[11] = tested on: UACC-903; assay: Cytotoxicity against human UACC-903 cells assessed as decrease in cell viability after 24 hrs by MTS assay; type: functional, cell-based; summary of the method: as §2
[12] = tested on: 1205Lu; assay: Cytotoxicity against human 1205 Lu cells assessed as decrease in cell viability after 24 hrs by MTS assay; type: functional, cell-based; summary of the method: as §2
[13] = tested on: SK-MEL-37 (Homo sapiens); assay: Cytotoxicity against human SK-MEL-37 cells assessed as decrease in cell viability after 24 hrs by MTS assay
[14] = tested on: UACC-903; assay: Cytotoxicity against human UACC-903 cells after 72 hrs by MTS assay; type: functional, cell-based; details: UACC-903, 72 h; summary of the method: as §2
[15] = Cytotoxicity against human 1205 Lu cells after 24 hrs by MTS assay; type: functional, cell-based; summary of the method: as §2
[16] = tested on: UACC-903; assay: Induction of apoptosis in human UACC-903 cells assessed as increase in apoptotic cells after 24 hrs using annexin-V-PE/7-AAD double staining by flow cytometry; type: functional, cell-based; summary of the method: as §1
[17] = tested on: UACC-903; assay: Induction of apoptosis in human UACC-903 cells assessed as viable cells at 25 uM after 24 hrs using annexin-V-PE/7-AAD double staining by flow cytometry; type: functional; details: UACC-903, 24 h, read-out: Activity; summary of the method: as §1
[18] = tested on: UACC-903; assay: Cytotoxicity against human UACC-903 cells after 24 hrs by MTS assay; type: functional, cell-based; details: UACC-903, 24 h; summary of the method: as §2
[19] = Cytotoxicity against human 1205 Lu cells after 72 hrs by MTS assay; type: functional, cell-based; summary of the method: as §2
[20] = Cytotoxicity against human SK-MEL-37 cells after 72 hrs by MTS assay; type: functional, cell-based; summary of the method: as §2
[21] = tested on: Mus musculus; assay: Systemic toxicity in Swiss Webster mouse assessed as reduction in body weight at 10 mg/kg, ip administered daily for 28 days; design: scale not given: the % may be the effect or the level left; details: in vivo, 672 h
[22] = tested on: Mus musculus; assay: Systemic toxicity in Swiss Webster mouse assessed as mortality at 15 mg/kg, ip administered every day for 28 days; type: organism-based; design: dose 15 mg/kg, route intraperitoneal; details: in vivo, 672 h
Summary of the method: (§4)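 Swiss Webster mice, n = 4 per group, dosed i.p. once daily for 28 days at 5, 7.5, 10 or 15 mg/kg body weight. Body weight recorded twice per week; deaths noted over the dosing period.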

[23] = tested on: Mus musculus; assay: Systemic toxicity in Swiss Webster mouse assessed as mortality at 10 mg/kg, ip administered every day for 28 days; type: organism-based; design: dose 10 mg/kg, route intraperitoneal; details: in vivo, 672 h; summary of the method: as §4
[24] = Cytotoxicity against human A375-S2 cells after 24 hrs by MTS assay; type: functional, cell-based; details: A375-S2, 24 h; summary of the method: as §2
[25] = tested on: UACC-903; assay: Induction of apoptosis in human UACC-903 cells assessed as early apoptotic cells at 25 uM after 24 hrs using annexin-V-PE/7-AAD double staining by flow cytometry; type: functional; summary of the method: as §1
[26] = Cytotoxicity against human SK-MEL-37 cells after 24 hrs by MTS assay; type: functional, cell-based; summary of the method: as §2
[27] = tested on: UACC-903; assay: Induction of apoptosis in human UACC-903 cells assessed as non-viable cells at 5 uM after 24 hrs using annexin-V-PE/7-AAD double staining by flow cytometry; type: functional; summary of the method: as §1
[28] = tested on: UACC-903; assay: Induction of apoptosis in human UACC-903 cells assessed as late apoptotic cells at 25 uM after 24 hrs using annexin-V-PE/7-AAD double staining by flow cytometry; type: functional; summary of the method: as §1
[29] = tested on: Mus musculus; assay: Systemic toxicity in Swiss Webster mouse assessed as weight loss at 10 mg/kg, ip administered every day for 28 days; type: organism-based; design: dose 10 mg/kg, route intraperitoneal; details: in vivo, 672 h; summary of the method: as §4
[30] = tested on: UACC-903; assay: Induction of apoptosis in human UACC-903 cells assessed as viable cells at 1 uM after 24 hrs using annexin-V-PE/7-AAD double staining by flow cytometry; type: functional; details: UACC-903, 24 h, read-out: Activity; summary of the method: as §1
[31] = tested on: UACC-903; assay: Cytotoxicity against human UACC-903 cells assessed as decrease in cell viability after 72 hrs by MTS assay; type: functional, cell-based; summary of the method: as §2
[32] = tested on: 1205Lu; assay: Cytotoxicity against human 1205 Lu cells assessed as decrease in cell viability after 72 hrs by MTS assay; type: functional, cell-based; summary of the method: as §2
[33] = tested on: A375-S2; assay: Cytotoxicity against human A375-S2 cells assessed as decrease in cell viability after 72 hrs by MTS assay; type: functional, cell-based; summary of the method: as §2
[34] = tested on: UACC-903; assay: Induction of apoptosis in human UACC-903 cells assessed as early apoptotic cells at 1 uM after 24 hrs using annexin-V-PE/7-AAD double staining by flow cytometry; type: functional; summary of the method: as §1
[35] = tested on: UACC-903; assay: Induction of apoptosis in human UACC-903 cells assessed as viable cells at 5 uM after 24 hrs using annexin-V-PE/7-AAD double staining by flow cytometry; type: functional; details: UACC-903, 24 h, read-out: Activity; summary of the method: as §1
[36] = tested on: Mus musculus; assay: Systemic toxicity in athymic Harlan Sprague-Dawley nude mouse xenografted with human UACC-903 cells assessed as reduction in body weight at 8.5 to 10 mg/kg, ip administered thrice a week for 24 days; type: organism-based; design: dose 8.5-10 mg/kg, route intraperitoneal; details: in vivo, 576 h; summary of the method: as §3

O=C1c2cccc3cc([N+](=O)[O-])cc(c23)C(=O)N1CCN=C=S
Activity [1]: 11.9% | Activity [2]: 1.39% | Activity [3]: Dose-dependent effect | growth inhibition (GI) [4]: 60% | Activity [5]: 0.19% | Activity [6]: Dose-dependent effect | IC50 [7]: 2.81 µM | Activity [8]: Non-toxic | Activity [9]: 22.2% | Activity [10]: 7.83% | Activity [11]: Dose-dependent effect | Activity [12]: Dose-dependent effect | Activity [13]: Dose-dependent effect | IC50 [14]: 5.5 µM | IC50 [15]: 5.82 µM | Activity [16]: Dose-dependent effect | viability at 25 µM [17]: 1.4% | IC50 [18]: 8.38 µM | IC50 [19]: 3.91 µM | IC50 [20]: 1.73 µM | Activity [21]: 10% | Activity [22]: Toxic | Activity [23]: Non-toxic | IC50 [24]: 7.88 µM | Activity [25]: 79.8% | IC50 [26]: 2.88 µM | Activity [27]: 1.23% | Activity [28]: 18.6% | Activity [29]: Non-toxic | viability at 1 µM [30]: 72.9% | Activity [31]: Dose-dependent effect | Activity [32]: Dose-dependent effect | Activity [33]: Dose-dependent effect | Activity [34]: 17.9% | viability at 5 µM [35]: 64.7% | Activity [36]: Non-toxic

O=C1c2cccc3cccc(c23)C(=O)N1CCCCCCN=C=S
Activity [1]: 28.7% | Activity [2]: 2.99% | Activity [3]: Dose-dependent effect | growth inhibition (GI) [4]: 50% | Activity [5]: 1.15% | Activity [6]: Dose-dependent effect | IC50 [7]: 3.54 µM | Activity [9]: 49.6% | Activity [10]: 6.25% | Activity [11]: Dose-dependent effect | Activity [12]: Dose-dependent effect | Activity [13]: Dose-dependent effect | IC50 [14]: 7.6 µM | IC50 [15]: 11.5 µM | Activity [16]: Dose-dependent effect | viability at 25 µM [17]: 18.7% | IC50 [18]: 9.02 µM | IC50 [19]: 5.25 µM | IC50 [20]: 1.67 µM | Activity [22]: Toxic | Activity [23]: Non-toxic | IC50 [24]: 5.07 µM | Activity [25]: 71.6% | IC50 [26]: 3.07 µM | Activity [27]: 2.11% | Activity [28]: 8.56% | Activity [29]: Non-toxic | viability at 1 µM [30]: 77.8% | Activity [31]: Dose-dependent effect | Activity [32]: Dose-dependent effect | Activity [33]: Dose-dependent effect | Activity [34]: 12.9% | viability at 5 µM [35]: 19.6% | Activity [36]: Non-toxic

O=C1c2cccc3cccc(c23)C(=O)N1CCCCN=C=S
Activity [1]: 16% | Activity [2]: 6.42% | Activity [3]: Dose-dependent effect | growth inhibition (GI) [4]: 30% | Activity [5]: 6.43% | Activity [6]: Dose-dependent effect | IC50 [7]: 3.47 µM | Activity [9]: 34.9% | Activity [10]: 9.79% | Activity [11]: Dose-dependent effect | Activity [12]: Dose-dependent effect | Activity [13]: Dose-dependent effect | IC50 [14]: 5.17 µM | IC50 [15]: 4.88 µM | Activity [16]: Dose-dependent effect | viability at 25 µM [17]: 22.5% | IC50 [18]: 10.7 µM | IC50 [19]: 3.03 µM | IC50 [20]: 2.12 µM | Activity [22]: Toxic | Activity [23]: Non-toxic | IC50 [24]: 6.89 µM | Activity [25]: 51.7% | IC50 [26]: 3.89 µM | Activity [27]: 9.69% | Activity [28]: 19.3% | Activity [29]: Non-toxic | viability at 1 µM [30]: 62.7% | Activity [31]: Dose-dependent effect | Activity [32]: Dose-dependent effect | Activity [33]: Dose-dependent effect | Activity [34]: 21.1% | viability at 5 µM [35]: 39.4% | Activity [36]: Non-toxic
